Hits are enriched below; roughly 4.2% of the tested compounds scored in any of these assays.
HDAC3 inh – HDAC3 deacetylase inhibitors, primary screen, biochemical, fluorescence, cell-free homogeneous. Histone deacetylase 3 (Homo sapiens), O15379. recombinant HDAC3, fluorogenic peptide/trypsin coupled. inhibition, % at 8.3 µM. 320,000 compounds, 0.15% hits; in the data active = inhibition above about 26%, passing the limit was not always enough
GAA850 FXN act – FXN promoter activators, primary screen, cell-based, luciferase luminescence, HEK293 lucGAA850; HEK293 lucGAA850 FXN promoter luciferase reporter, 24 h; percent of 10 µM SAHA response; activation, % at 6 µM; 360,000 compounds, 0.56% hits; AID 540364, 2011;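 active = activation above the average of all compounds screened plus 3 SD, cutoff fixed separately per campaign, cut at about 7.5% in these data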
SENP1 inh – human SENP1 catalytic domain inhibitors, primary screen, biochemical, FRET, uHTS. AID 624204, 2012. recombinant SENP1 catalytic domain, CyPet-SUMO1-YPet FRET cleavage. 360,000 compounds, 0.21% hits. inhibition, % at 10 µM. Sentrin-specific protease 1 (Homo sapiens), Q9P0U3;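 active = inhibition at least 30% at 10 µM, raw YFP signal under a set limit, fluorescence ratio 0.5 to 1.5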
Target sequence (Q9P0U3 419-644 limits assumed): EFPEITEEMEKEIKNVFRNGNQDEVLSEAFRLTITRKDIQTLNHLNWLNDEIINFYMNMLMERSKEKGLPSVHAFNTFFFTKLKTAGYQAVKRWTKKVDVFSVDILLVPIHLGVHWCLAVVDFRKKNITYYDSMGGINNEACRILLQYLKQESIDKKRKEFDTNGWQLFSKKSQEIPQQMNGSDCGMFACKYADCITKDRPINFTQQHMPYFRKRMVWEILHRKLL
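Assay system: hSENP1 catalytic domain, recombinant. Amount: SENP1 enzyme, 20 pM final. Schedule: 50 min reaction, RT, dark. Technique: FRET, CFP and YFP emission. Control set: no-enzyme wells low, DMSO-plus-enzyme wells high control.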
AHR act – AHR activators, primary screen, cell-based, luminescence, luciferase reporter, human | Aryl hydrocarbon receptor (Homo sapiens), P35869 | AHR-responsive luciferase reporter cells | activation, % at 5 µM | 320,000 compounds, 2.5% hits; in the data active = activation above about 47%
PfM18AAP inh-1 – PfM18AAP inhibitors, malaria aminopeptidase, primary screen, biochemical, QFRET, recombinant enzyme; AID 1822, 2009; inhibition, % at 7.35 µM; 290,000 compounds, 1.2% hits; H-Glu-NHMec fluorogenic cleavage;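 active = inhibition above the campaign mean inhibition over all tested compounds plus 3 SD, cut at about 28% in these data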
CTSL1 counter-1 – Fasciola hepatica cathepsin L1 inhibitors, primary screen, counter-screen for PFM18AAP inhibitor project, biochemical, QFRET, fluorogenic peptide substrate; recombinant F. hepatica cathepsin L1, Z-Leu-Arg-MCA fluorescence; AID 1906, 2009; 300,000 compounds, 0.49% hits; inhibition, % at 5.96 µM;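 active = inhibition above the mean of all tested compounds plus 3 SD, set per screening campaign, cut at about 17% in these data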
PfM18AAP inh-2 – PfM18AAP inhibitors, malaria aminopeptidase, confirmation, biochemical, QFRET, recombinant enzyme, triplicate | AID 2170, 2009 | H-Glu-NHMec fluorogenic cleavage | 2,400 compounds, 28% hits | shares compounds with PfM18AAP inh-1 | inhibition, % at 7.35 µM;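 active = mean inhibition over replicate wells above the hit cutoff set for the earlier primary screen, cut at about 29% in these data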
CTSL1 counter-2 – cathepsin L1 inhibitors, retest, confirmation, counter-screen for PFM18AAP inhibitor project, biochemical, QFRET, triplicate; inhibition, % at 5.96 µM; purified cathepsin L1, Z-Leu-Arg-MCA fluorescence; AID 2178, 2009; shares compounds with PfM18AAP inh-1; 2,400 tested, under 10 active;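 active = average inhibition across replicates above the hit cutoff set in the earlier primary screen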
AHR act cf – AHR activators, confirmation, cell-based, luminescence, luciferase reporter, human. shares compounds with AHR act. activation, % at 9 µM. AID 2845, 2010. human cells, AHR-responsive luciferase reporter. 2,300 compounds, 87% hits; in the data active = activation above about 49%;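 also: HepG2 hepatoma cells carrying a DRE-driven firefly luciferase reporter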
PXR act counter – human PXR activators, counter-screen for AHR activator project, cell-based, luciferase luminescence | shares compounds with AHR act | cell-based PXR reporter | activation, % at 11.6 µM | 2,300 compounds, 88% hits; in the data active = activation above about 11%;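 also: human hepatoma DPX-2 cells expressing full-length human PXR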
GAA30 FXN cntr – GAA30 FXN promoter activators, confirmation, counter-screen for GAA850 frataxin promoter activator project, cell-based, luminescence, HEK293, lucGAA30, triplicate. activation, % at 6 µM. AID 588350, 2011. 1,900 compounds, 66% hits. shares compounds with GAA850 FXN act. HEK293 lucGAA30 FXN promoter luciferase, 24 h; DMSO = 0%, 5 µM ipriflavone = 100%;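 active = mean activation above the mean of solvent-only control wells plus 3 SD, cut at about 22% in these data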;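 also: counterscreen of GAA850 promoter hits where activity marks nonselective or luminescence artifacts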
GAA850 confirm – FXN GAA850 promoter activators in reporter cells, confirmation, cell-based, luminescence, HEK293 lucGAA850, triplicate. shares compounds with GAA850 FXN act. HEK293 lucGAA850 FXN promoter luciferase reporter, 24 h; 100% = activation by SAHA. activation, % at 6 µM. 1,900 compounds, 86% hits;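 active = mean activation above a set limit taken from the primary screen, cut at about 8% in these data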
Each line names hits and unclear results; the compound was inactive in the other large screens (follow-up assays come after a bar, where shown).

CC(=O)c1c(C)oc2c1cc(NS(=O)(=O)c1ccc(C(=O)O)cc1)c1ccccc12	none
O=C(Nc1ccc(Br)cc1)C1OCCc2ccccc21 (centres undefined)	AHR act 103 | AHR act cf 107 | PXR act counter 116
COc1cccc(C(=O)/C=C/Nc2cc(C)ccc2O)c1	GAA850 FXN act 11, PfM18AAP inh-1 68 | PfM18AAP inh-2 inactive | CTSL1 counter-2 inactive | GAA30 FXN cntr 47 | GAA850 confirm 33
COc1cc(NC(=O)c2cccc(C)c2)c(OC)cc1NC(=O)CN1CCOCC1	none
Cc1ccc2nc(-c3ccc(O)c(O)c3)cn2c1	GAA850 FXN act 10, PfM18AAP inh-1 70 | PfM18AAP inh-2 55 | CTSL1 counter-2 inactive | GAA30 FXN cntr 122 | GAA850 confirm 49
CN(C)C1=NC(=O)/C(=C/c2ccc(-c3ccc(S(N)(=O)=O)cc3)o2)S1	none (no result: GAA850 FXN act, SENP1 inh)
O=C(Nc1ccc2c(c1)OCO2)c1ccc(Cl)nc1	AHR act 88 | AHR act cf 149 | PXR act counter 23
CCCCC[C@@H](C)N1C[C@@H](COCc2ccccc2)Oc2cc(N3CC[C@H](N(C)C)C3)ccc2S1(=O)=O	none (no result: HDAC3 inh, GAA850 FXN act, AHR act, PfM18AAP inh-1, CTSL1 counter-1)
Cc1cc(O)c(-c2cc(O)c(C)cc2O)cc1O	GAA850 FXN act 11, AHR act 52, PfM18AAP inh-1 71 | PfM18AAP inh-2 51 | CTSL1 counter-2 inactive | GAA30 FXN cntr inactive | GAA850 confirm 29
O=C(CSc1nnnn1-c1ccc(F)cc1)c1ccc(O)c(O)c1	GAA850 FXN act 12, PfM18AAP inh-1 47 | PfM18AAP inh-2 28 | CTSL1 counter-2 inactive | GAA30 FXN cntr 31 | GAA850 confirm 17
Cc1cc(C)c2oc(-c3cccc(N)c3)nc2c1	AHR act 79 | AHR act cf 128 | PXR act counter 15
C/C(=N\NC(=O)CSc1nc(C)cc(C)n1)c1cccs1	AHR act 110 | AHR act cf 98 | PXR act counter 50
Oc1ccc(/C=N/N=C/c2ccc(O)c(O)c2)cc1O	GAA850 FXN act 8.2, PfM18AAP inh-1 81 | PfM18AAP inh-2 76 | CTSL1 counter-2 inactive | GAA30 FXN cntr 33 | GAA850 confirm 16
Cc1cc(=O)cc(C)n1-c1ccccc1Br	none
CCCc1cc(C(=O)NNC(=S)NC2CCCCC2)cs1	none
CC1CCN(C(=O)c2cc(-c3ccco3)on2)CC1	AHR act 97 | AHR act cf 128 | PXR act counter 31
